Only some compounds are listed: those with a hit (about 0.31% of all), similar ones and a draw of the others.
S1P3 antagonist: S1P3 (human) receptor antagonism; AID 485; Q99500; actives 0.27% (n = 170,000); inhibition, % at 4.98 µM; CHO S1P3 NFAT-BLA reporter, FRET fluorescence, antagonist mode;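 active = inhibition above the plate cutoff, the mean inhibition of test wells on that plate plus 3 SD, cut at about 28% in these data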;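 also: cells challenged with S1P at its EC80 of 0.8 µM; blue over green emission ratio from cleaved BLA substrate after 4 h stimulation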
Target sequence (Q99500 whole entry, looked up): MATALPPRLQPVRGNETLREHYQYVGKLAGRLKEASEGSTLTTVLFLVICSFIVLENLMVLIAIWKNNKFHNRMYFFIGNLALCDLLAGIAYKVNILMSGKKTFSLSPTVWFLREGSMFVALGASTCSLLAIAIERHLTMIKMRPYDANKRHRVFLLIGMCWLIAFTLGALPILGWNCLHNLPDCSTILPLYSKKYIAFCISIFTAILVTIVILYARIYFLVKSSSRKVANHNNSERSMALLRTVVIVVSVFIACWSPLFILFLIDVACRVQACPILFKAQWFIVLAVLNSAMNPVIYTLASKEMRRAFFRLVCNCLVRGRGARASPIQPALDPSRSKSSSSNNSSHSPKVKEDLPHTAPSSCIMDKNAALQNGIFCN
Biofilm kill mix: mixture kills Candida albicans biofilm cells. actives 0.02% (n = 120,000). AID 1242. inhibition, % at 7.6 µM. C. albicans biofilm persisters + clotrimazole, fluorescence viability; primary screen in compound mixtures of four per well;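 also: compounds exposed to preformed 24 h biofilms for 48 h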
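Incubation: 24 h biofilm formation, then 48 h compound exposure, 37 °C | Material: C. albicans biofilms | Buffer or medium: RPMI/MOPS medium, pH 7.0 | Measured by: 2-h Alamar Blue fluorescence, 535/590 nm excitation/emission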
Rad51 HR inh: Rad51 (human) homologous recombination inhibition. Q06609. hRad51 DNA strand exchange, fluorescence dequenching. inhibition, % at 10 µM. actives 0.085% (n = 200,000);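 active = inhibition above 40% at the single screening dose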
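Test system – preformed human Rad51 ssDNA filaments · Reagent – Donor/quencher-labelled 47-bp dsDNA substrate · Incubation – 37 °C 15-min filament assembly, 30-min compound preincubation, 15-min exchange · Signal – FRET fluorescence dequenching, excitation 485 nm, emission 520 nm · Read-out – percent inhibition from fluorescence, normalised to plate control and blank means · Benchmarks – plate control and blank wells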
A number is an active result; . = inactive; / = no result given.

SMILES	S1P3 antagonist	Biofilm kill mix	Rad51 HR inh
CC(=O)Nc1cc(C(=O)NCCN2CCN(Cc3ccccc3)CC2)ccc1Sc1ccc(C)cc1	.	.	/
O=C(Cn1nc(-c2ccc3c(c2)OCCO3)ccc1=O)Nc1cccc(NC(=O)c2ccccn2)c1	.	.	.
CCOC(=O)C1=C(N)n2c(s/c(=C/c3ccco3)c2=O)=C(C(=O)OC)C1c1ccco1 (stereo unspecified)	81.4	/	.
CC(C)(C)c1ccc(C(=O)N2CCN(c3nc4ccccc4o3)CC2)cc1	/	/	.
CCOC(=O)c1c(NS(C)(=O)=O)sc2c1CCC(C)C2 (stereo unspecified)	.	/	89
Cc1ccc(OC(C)C(=O)N/N=C/c2ccccn2)cc1 (stereo unspecified)	.	.	.
CN1C(=O)c2cccc(NC(=O)CCc3ccccc3)c2C1=O	92	/	.
O=Cc1cc(N=Nc2ccccc2Cl)ccc1O	.	.	.
CC(=O)NN1C(=O)c2ccccc2NC1c1ccoc1 (stereo unspecified)	.	.	.
COC(=O)c1ccc(C(=O)OC)c(NC(=S)N2CCN(C(=O)C3CCCO3)CC2)c1 (stereo unspecified)	.	.	/
Cc1ccc(CN2CCN(Cc3cnc(C)[nH]3)CC2CCO)cc1 (stereo unspecified)	.	.	.
CC1=C(C(=O)Nc2ccccc2)C(c2cccs2)NC(=O)N1 (stereo unspecified)	.	.	.
CCOC(=O)/C(=N\Nc1ccccc1Cl)N(C)C1CCCCC1	.	.	.
CN(C)CCCNCCCNC(=O)/C(=N\O)c1ccccc1	.	.	.
CCC(=O)Nc1cccc(-c2nc3ccccc3c(=O)o2)c1	.	/	/
O=C(NCc1ccccn1)C1Nc2ccc(C(F)(F)F)cc2C2C=CCC12 (stereo unspecified)	/	/	.
Cc1nc2ccc(NC(=O)c3ccc(Cl)s3)cc2s1	56	/	.
COc1ccc2nc3sc(C(=O)NCc4cccs4)c(N)c3cc2c1	54	/	.
COc1cccc(C2NC(=O)N(CCCC(=O)O)C(C)=C2C(=O)OCc2ccccc2)c1 (stereo unspecified)	/	/	.
CN(Cc1ccccc1)C(=O)C1CCCN(Cc2cccc(Cl)c2)C1 (stereo unspecified)	.	.	.
Cc1ccc(CS(=O)(=O)CCC(=O)NCCN2CCCCC2C)cc1 (stereo unspecified)	.	/	.
COCCCNc1nc(N)c([N+](=O)[O-])c(Nc2cc(OC)ccc2OC)n1	.	.	/
CC(C)NC(=O)CN1CCC(c2ccccc2)C(O)C1 (stereo unspecified)	.	.	.
CC(C)(C)NC(=O)NC(=O)COC(=O)CCC1CCCC1	.	.	46.3
CCOc1cc(NC(=S)NCCCN2CCOCC2)c(OCC)cc1NC(=O)c1ccc(C)cc1	.	.	.
SMILES	S1P3 antagonist	Biofilm kill mix	Rad51 HR inh
CCOc1ccc(CNC(=O)CCSCc2ccccc2F)cc1OC	.	.	.
COC(=O)NNC(=S)Nc1ccc(Br)cc1	.	.	.
CCc1c(C(=O)Nc2ccc(OC)cc2)[nH]c(C)c1C(C)=O	.	/	.
Cn1cnnc1SCC(=O)Nc1nc(-c2ccccc2)cs1	.	.	.
OCCCN=c1cc(-c2ccccc2)oc2ccc(Cl)cc12	/	/	.
Cc1ccc(CS(=O)(=O)CCC(=O)NCCCN2CCCC2)cc1	82	/	.
CCOc1ccc(CNC(=O)CCS(=O)(=O)Cc2cccc(Cl)c2)cc1OC	.	.	40.8
CCOC(=O)N1CCN(c2c(-c3ccc(C)cc3)c(=O)c2=O)CC1	.	/	80
CCOc1ccc(C2Oc3nc(SC)nnc3-c3ccccc3N2C(C)=O)cc1OC (stereo unspecified)	55	/	.
CC(C)OCCCN1CN(S(=O)(=O)c2cccs2)c2nc3ccccc3nc21	.	.	.
COc1ccc(CCN(C)C(=O)c2ccc(S(=O)(=O)NCc3ccco3)cc2)cc1OC	.	.	.
CC1(C)CC(=O)C=C(NNC(=O)c2ccccc2O)C1	/	/	96
COc1ccc(C(C)(C)C)cc1NC(=O)Nc1ccc2c(c1)OCO2	59.4	/	/
Cc1ccc2oc(-c3ccc(NC(=O)c4ccc5c(c4)OCO5)cc3)nc2c1	.	/	.
C=CCN(CC=C)CCOc1ccc(C)cc1[N+](=O)[O-]	.	.	.
O=S(=O)(N/N=C/c1cn(Cc2ccccc2)c2ccccc12)c1ccccc1	/	/	.
NC(=O)C(c1ccccc1)C1CCCC1 (stereo unspecified)	/	/	.
CC(=O)c1sc(NC(=O)C2(F)C(F)(F)C(F)(F)C(F)(F)C(F)(F)C2(F)F)nc1C	76	/	.
CN(CC(=O)Nc1ccccc1Sc1ccccc1)C1CCCCC1	.	.	.
O=Cc1cc(N=Nc2cccc(C(=O)O)c2)ccc1O	.	.	47
COc1ccc(-c2c(C)n([O-])c3c([n+]2=O)CCCC3)cc1OC	.	.	.
O=C(C1=NN(c2ccccc2)C2C(=O)N(c3cccc(Cl)c3)C(=O)C12)c1ccccc1 (stereo unspecified)	28.4	.	/

Screens as filed in PubChem.
